Where two headings read alike, the source gives them in different places.

The subject of series [1] is BR+ and BR- cell lines. Put plainly: internalization of fluorescence-labeled paclitaxel by CFM and flow cytometry. The format is cell-based. The note with it: Figure S1. The procedure, abridged: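 After probe exposure, cells trypsinised if needed, washed twice in PBS and resuspended in PBS. Flow cytometry: 488 nm excitation, emission at 530 nm (30 nm bandpass, 515–545 nm), about 10,000 cells counted per experiment, FITC fluorescence distribution analysed. Confocal: two-photon laser-scanning microscope, 488 nm excitation, emission 527 ± 23 nm (505–550 nm bandpass), cells on uncoated coverslip slide.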
(In general: In flow cytometry, cells or beads pass a laser one at a time.)

Series [2] has as its system L1210 murine lymphocytic leukemia cell line (BR−). Put plainly: standard MTT cytotoxicity assay, continuous incubation. The settings on record: read-out: Cytotoxicity IC50, L1210; incubation at 37 °C for 48 h. The format is cell-based. (Tetrazolium assays rely on reduction of a dye to a coloured formazan, in cell work by metabolically active cells.)
For series [3], the system named is WI38 human lung fibroblast cell line (BR−). The series is described as above. The format is cell-based.
For series [4], the system named is L1210FR murine lymphocytic leukemia cell line (BR+). The series is described as above. Format: cell-based.
For series [5], the system named is ID8 murine ovarian carcinoma cell line (BR+). Described as above. Format: cell-based. The settings on record: read-out: Cytotoxicity IC50, ID8; incubation at 37 °C for 48 h.
For series [6], the system named is MX-1 human breast carcinoma cell line (BR+). The description is as above. Format: cell-based.
Series [7] deals with BR+ cancer cell lines (MX-1, L1210FR, ID8). The series is described as follows: MTT cytotoxicity, text summaries pooled over BR+ cancer cell lines. The format is cell-based. The procedure, abridged:
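Adherent cells seeded at 8,000–10,000/well and held 24 h at 37 °C before dosing; leukemia cells at 0.5–0.8 × 10^4/well suspended directly in test solutions. Final 0.5–5,000 nM from DMSO stocks, 37 °C, 5% CO2, 48 h or 72 h. Assay 2: 24 h exposure, PBS wash, GSH-OEt (6 equiv. to conjugate) added, further 48 h. MTT 0.5 mg/mL in PBS, 3 h, 37 °C.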

The subject of series [8] is MX-1 human breast carcinoma cell line (BR+). The series is described as follows: MTT Assay 2: 24 h incubation, PBS wash, GSH-OEt addition, further 48 h. Format: cell-based. The note with it: read-out: Cytotoxicity IC50, MX-1, Assay 2, GSH-OEt (6 equiv.), additional 48 h. The method in brief: (§1)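 Cells grown in supplemented RPMI-1640 (5% FBS, 5% NuSerum, 1% PenStrep) at 37 °C, 5% CO2, then seeded at 0.5–1.5 × 10^4 cells/well. Test compound (from DMSO stock; DMSO ≤1%) was added for 24 h at 37 °C. Medium was then removed, cells were washed with PBS, and GSH-OEt (6 equiv. to conjugate) in fresh medium was added for 48 h more (72 h total). MTT (0.5 mg/mL, 3 h), formazan dissolved in acidic isopropanol/Triton X-100, A570. IC50 from four-parameter logistic fit; triplicate.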

Series [9] relates to L1210FR murine lymphocytic leukemia cell line (BR+). The series is described as follows: MTT Assay 3: 24 h incubation, GSH-OEt addition without washing, further 48 h. The format is cell-based. The note with it: read-out: Cytotoxicity IC50, L1210FR, Assay 3, GSH-OEt (6 equiv.) added without wash, additional 48 h. The method in brief: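 L1210FR suspension cells in supplemented RPMI-1640 were exposed to test compound at 37 °C for 24 h; DMSO ≤1%. GSH-OEt (6 equiv.) in medium was then added directly, without washing, for a further 48 h (72 h total). Viability was read by MTT (0.5 mg/mL in PBS, 3 h, 37 °C), solubilized in 0.1 N HCl/isopropanol with 10% Triton X-100, at 570 nm. IC50 by four-parameter logistic fit; triplicate runs.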

Series [10] shares this test system. The series is described as follows: MTT Assay 2: 24 h incubation, PBS wash, GSH-OEt addition, further 48 h. The note with it: read-out: Cytotoxicity IC50, L1210FR, Assay 2, GSH-OEt (6 equiv.), additional 48 h. Format: cell-based. The method in brief:
as §1

The subject of series [11] is WI38 (BR−) cells. The series is described as follows: internalization by confocal fluorescence microscopy and flow cytometry. Format: cell-based, human. The settings on record: 5 µM, 37 °C.
Series [12] relates to L1210 (BR−) cells. The description is as above. The format is cell-based, murine. The note with it: 5 µM, 37 °C.
The subject of series [13] is BR+ cancer cell lines (L1210FR, MX-1, ID8). The series is described as follows: internalization by confocal fluorescence microscopy and flow cytometry. The note with it: 5 µM, 37 °C. Format: cell-based. The method in brief: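 Adherent cells were seeded at 5 × 10^5 cells/mL overnight, then given medium containing 5 µM fluorescent probe. For leukemia cells, 1 mM DMSO stock was spiked into fresh suspensions to 5 µM final. Incubation ran 30 min–24 h at 37 °C; cells were then trypsinized as needed and washed twice in PBS. Flow cytometry used 488 nm excitation, 515–545 nm emission, ~10,000 cells. Confocal imaging used 488 nm excitation, 505–550 nm bandpass, 63× water objective.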

[14] abbreviates: read-out: Cytotoxicity IC50, WI38, Assay 1, 37 °C, 72 h, no GSH-OEt.
Setting [15] is: read-out: Cytotoxicity IC50, WI38, incubation at 37 °C for 48 h.
The mark [16] stands for this setting: read-out: Cytotoxicity IC50, L1210FR, Assay 1, 37 °C, 72 h, no GSH-OEt.
Setting [17] is: read-out: Cytotoxicity IC50, L1210FR, incubation at 37 °C for 48 h.
The mark [18] stands for this setting: read-out: Cytotoxicity IC50, MX-1, Assay 1, 37 °C, 72 h, no GSH-OEt.
The mark [19] stands for this setting: read-out: Cytotoxicity IC50, MX-1, incubation at 37 °C for 48 h.

Take “7-(4-Fluoresceinyl)butanoylpaclitaxel [compound 6]”: the “internalization across BR+ and BR- cell lines” value in series [1] is reported as “nonspecific internalization”.

By IC50 is commonly meant the concentration needed to halve the response being measured. `CC(=O)O[C@@]12CO[C@@H]1C[C@H](O)[C@@]1(C)C(=O)[C@H](OC(=O)C3CC3)C3=C(C)[C@@H](OC(=O)[C@H](O)[C@H](C=C(C)C)NC(=O)OC(C)(C)C)C[C@@](O)([C@@H](OC(=O)c4ccccc4)[C@H]21)C3(C)C` [Taxoid 3, SB-T-1214, reference compound]: the IC50 was found to be 7.05 ± 1.38 nM in series [2]; 4.89 ± 2.24 nM in [3] (setting [14]); 5.23 ± 0.27 nM in [3] (setting [15]); 2.32 ± 1.41 nM in series [4] (setting [16]); 4.18 ± 1.8 nM in series [4] (setting [17]); 0.17 ± 0.14 nM in series [5]. Also, the half-inhibitory concentration (IC50) in series [6] (setting [18]) was 2.66 ± 0.16 nM; in series [6] (setting [19]) it was 4.13 ± 2.59 nM; in [7] (read-out: Cytotoxicity IC50, MX-1 and L1210FR, free drug, range, 72 h incubation (Assay 1)), 2.32 to 2.66 nM.

As for “Biotin-(SS-Linker)-SB-T-1214 [conjugate 4]”, the half-inhibitory concentration (IC50) was 481 ± 34 nM in series [2]; 645 ± 97 nM in series [3] (setting [14]); 670 ± 89 nM in [3] (setting [15]); 12.3 ± 2.8 nM in [4] (setting [16]); 13.4 ± 6.8 nM in series [4] (setting [17]); 3.85 ± 0.14 nM in [8]. Further, the concentration for half-maximal inhibition (IC50) in series [9] was 2.92 ± 2.34 nM; in series [10] it was 5.15 ± 2.85 nM; in series [5], 4.32 ± 1.58 nM; in series [6] (setting [18]), 4.66 ± 0.87 nM; in series [6] (setting [19]) it was 15.4 ± 4.2 nM; in series [7] (read-out: Cytotoxicity IC50, BR+ cancer cells (MX-1, L1210FR), Assay 2, range, 24 h, PBS wash, GSH-OEt, additional 48 h), 3.85 to 6.6 nM. The “potency times lower than free taxoid 3 against three BR+ cancer cell lines” value in series [7] (48 h incubation) is given as 3–30 times. Further, in series [7] (Assay 2), the “cancer cell selectivity (BR-specificity), BR+ cancer cells vs BR− WI38 cells” value is on record as “two-orders of magnitude difference”.

As to Biotin-NH-PEG3-(CH2)2-NH-FITC [probe 5], the “internalization into WI38 cells” value in [11] is on record as “no appreciable internalization”. Moreover, in series [12], the “internalization into L1210 cells” value is “no appreciable internalization”. Further, the “internalization into BR+ cancer cell lines” value in series [13] was “highly target-specific and efficient internalization”.

These data come from article PMC4359053 (Journal of medicinal chemistry, 2015).
